Results as given in ChEMBL document CHEMBL1255358, “Relation between genetic markers of drug resistance and susceptibility profile of clinical Neisseria gonorrhoeae strains” (2008).

Assays:
Assay type in all cases: functional
Neisseria gonorrhoeae [1] = experiment: Antimicrobial activity against Neisseria gonorrhoeae obtained from patient with uncomplicated gonorrhea expressing penA mutant gene assessed as percentage intermediate isolates by agar dilution method
Method in brief: (§1)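 Clinical isolates shipped frozen on dry ice to a central lab, recovered from cryobeads onto GC agar and subcultured once. MICs were determined by agar dilution on GC agar supplemented with PolyViteX, with strain ATCC 49226 as control. Isolates were classed susceptible, intermediate or resistant by current CLSI criteria. Genotypes were assigned by PCR, and by minisequencing with MALDI-TOF mass spectrometry.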

Neisseria gonorrhoeae [2] = experiment: Antimicrobial activity against Neisseria gonorrhoeae obtained from patient with uncomplicated gonorrhea assessed as incidence of resistant isolates by agar dilution method; method in brief: as §1
Neisseria gonorrhoeae [3] = experiment: Antimicrobial activity against Neisseria gonorrhoeae obtained from patient with uncomplicated gonorrhea assessed as percentage intermediate isolates by agar dilution method
Method in brief: (§2)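 Agar dilution MICs on GC agar supplemented with PolyViteX, tested against penicillin, tetracycline and fluoroquinolones. Clinical isolates were shipped frozen on dry ice to a central laboratory, recovered from cryobeads on GC agar plates and subcultured once before testing. Strain ATCC 49226 served as the control. Isolates were classed susceptible, intermediate or resistant using current CLSI interpretive criteria.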

Neisseria gonorrhoeae [4] = experiment: Antimicrobial activity against Neisseria gonorrhoeae obtained from patient with uncomplicated gonorrhea assessed as incidence of susceptible isolates by agar dilution method; method in brief: as §2
Neisseria gonorrhoeae [5] = experiment: Antimicrobial activity against Neisseria gonorrhoeae obtained from patient with uncomplicated gonorrhea expressing penA, penB and mtrR mutant gene assessed as percentage intermediate isolates by agar dilution method; method in brief: as §1
Neisseria gonorrhoeae [6] = experiment: Antimicrobial activity against Neisseria gonorrhoeae obtained from patient with uncomplicated gonorrhea expressing penA, ponA and mtrR mutant gene assessed as incidence of resistant isolates by agar dilution method; method in brief: as §1
Neisseria gonorrhoeae [7] = experiment: Antimicrobial activity against Neisseria gonorrhoeae obtained from patient with uncomplicated gonorrhea expressing penA and mtrR mutant gene assessed as incidence of susceptible isolates by agar dilution method; method in brief: as §1
Neisseria gonorrhoeae [8] = experiment: Antimicrobial activity against Neisseria gonorrhoeae obtained from patient with uncomplicated gonorrhea expressing penA and ponA mutant gene assessed as percentage intermediate isolates by agar dilution method; method in brief: as §1
Neisseria gonorrhoeae [9] = experiment: Antimicrobial activity against Neisseria gonorrhoeae obtained from patient with uncomplicated gonorrhea expressing penA, penB and mtrR mutant gene assessed as incidence of resistant isolates by agar dilution method; method in brief: as §1
Neisseria gonorrhoeae [10] = experiment: Antimicrobial activity against Neisseria gonorrhoeae obtained from patient with uncomplicated gonorrhea expressing penA and ponA mutant gene assessed as incidence of susceptible isolates by agar dilution method; method in brief: as §1
Neisseria gonorrhoeae [11] = experiment: Antimicrobial activity against Neisseria gonorrhoeae obtained from patient with uncomplicated gonorrhea expressing penA, penB, ponA and mtrR mutant gene assessed as incidence of resistant isolates by agar dilution method; method in brief: as §1
Neisseria gonorrhoeae [12] = experiment: Antimicrobial activity against Neisseria gonorrhoeae obtained from patient with uncomplicated gonorrhea expressing penA, ponA and mtrR mutant gene assessed as incidence of susceptible isolates by agar dilution method; method in brief: as §1
Neisseria gonorrhoeae [13] = experiment: Antimicrobial activity against Neisseria gonorrhoeae obtained from patient with uncomplicated gonorrhea expressing penB mutant gene assessed as percentage intermediate isolates by agar dilution method
Method in brief: (§3)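 Clinical N. gonorrhoeae isolates were shipped frozen on dry ice and recovered from cryobeads on GC agar. They were subcultured once and then tested by agar dilution on GC agar with PolyViteX supplement, with ATCC 49226 as the control strain. Susceptible, intermediate or resistant status was set by CLSI criteria. Genotype came from PCR for blaTEM-1/tet(M) and from primer-extension minisequencing with MALDI-TOF detection of SNPs.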

Neisseria gonorrhoeae [14] = experiment: Antimicrobial activity against Neisseria gonorrhoeae obtained from patient with uncomplicated gonorrhea expressing penA, penB and mtrR mutant gene assessed as incidence of susceptible isolates by agar dilution method; method in brief: as §1
Neisseria gonorrhoeae [15] = experiment: Antimicrobial activity against Neisseria gonorrhoeae obtained from patient with uncomplicated gonorrhea expressing penA, ponA and mtrR mutant gene assessed as percentage intermediate isolates by agar dilution method; method in brief: as §1
Neisseria gonorrhoeae [16] = experiment: Antimicrobial activity against Neisseria gonorrhoeae obtained from patient with uncomplicated gonorrhea expressing penA and penB mutant gene assessed as percentage intermediate isolates by agar dilution method; method in brief: as §1
Neisseria gonorrhoeae [17] = experiment: Antimicrobial activity against Neisseria gonorrhoeae obtained from patient with uncomplicated gonorrhea expressing beta-lactamase TEM-1 mutant gene assessed as percentage intermediate isolates by agar dilution method; method in brief: as §1
Neisseria gonorrhoeae [18] = experiment: Antimicrobial activity against Neisseria gonorrhoeae obtained from patient with uncomplicated gonorrhea expressing penA, penB, ponA and mtrR mutant gene assessed as percentage intermediate isolates by agar dilution method; method in brief: as §1
Neisseria gonorrhoeae [19] = experiment: Antimicrobial activity against Neisseria gonorrhoeae obtained from patient with uncomplicated gonorrhea expressing penA and mtrR mutant gene assessed as percentage intermediate isolates by agar dilution method; method in brief: as §1
Neisseria gonorrhoeae [20] = experiment: Antimicrobial activity against Neisseria gonorrhoeae obtained from patient with uncomplicated gonorrhea expressing penA, penB and ponA mutant gene assessed as incidence of susceptible isolates by agar dilution method; method in brief: as §1
Neisseria gonorrhoeae [21] = experiment: Antimicrobial activity against Neisseria gonorrhoeae obtained from patient with uncomplicated gonorrhea expressing penA and penB mutant gene assessed as incidence of susceptible isolates by agar dilution method; method in brief: as §1
Neisseria gonorrhoeae [22] = experiment: Antimicrobial activity against Neisseria gonorrhoeae obtained from patient with uncomplicated gonorrhea expressing mtrR mutant gene assessed as incidence of resistant isolates by agar dilution method; method in brief: as §1
Neisseria gonorrhoeae [23] = experiment: Antimicrobial activity against Neisseria gonorrhoeae obtained from patient with uncomplicated gonorrhea expressing penA and penB mutant gene assessed as incidence of resistant isolates by agar dilution method; method in brief: as §1
Neisseria gonorrhoeae [24] = experiment: Antimicrobial activity against Neisseria gonorrhoeae obtained from patient with uncomplicated gonorrhea expressing penA, penB and ponA mutant gene assessed as percentage intermediate isolates by agar dilution method; method in brief: as §1
Neisseria gonorrhoeae [25] = experiment: Antimicrobial activity against Neisseria gonorrhoeae obtained from patient with uncomplicated gonorrhea expressing mtrR mutant gene assessed as percentage intermediate isolates by agar dilution method; method in brief: as §1
Neisseria gonorrhoeae [26] = experiment: Antimicrobial activity against Neisseria gonorrhoeae obtained from patient with uncomplicated gonorrhea expressing penA mutant gene assessed as incidence of resistant isolates by agar dilution method; method in brief: as §1
Neisseria gonorrhoeae [27] = experiment: Antimicrobial activity against Neisseria gonorrhoeae obtained from patient with uncomplicated gonorrhea expressing penB mutant gene assessed as incidence of resistant isolates by agar dilution method; method in brief: as §1
Neisseria gonorrhoeae [28] = experiment: Antimicrobial activity against Neisseria gonorrhoeae obtained from patient with uncomplicated gonorrhea expressing penA, penB, ponA and mtrR mutant gene assessed as incidence of susceptible isolates by agar dilution method; method in brief: as §1
Neisseria gonorrhoeae [29] = experiment: Antimicrobial activity against Neisseria gonorrhoeae obtained from patient with uncomplicated gonorrhea expressing beta-lactamase TEM-1 mutant gene assessed as incidence of susceptible isolates by agar dilution method; method in brief: as §1
Neisseria gonorrhoeae [30] = experiment: Antimicrobial activity against Neisseria gonorrhoeae obtained from patient with uncomplicated gonorrhea expressing penB mutant gene assessed as incidence of susceptible isolates by agar dilution method; method in brief: as §3
Neisseria gonorrhoeae [31] = experiment: Antimicrobial activity against Neisseria gonorrhoeae obtained from patient with uncomplicated gonorrhea expressing beta-lactamase TEM-1 mutant gene assessed as incidence of resistant isolates by agar dilution method; method in brief: as §1
Neisseria gonorrhoeae [32] = experiment: Antimicrobial activity against Neisseria gonorrhoeae obtained from patient with uncomplicated gonorrhea expressing penA mutant gene assessed as incidence of susceptible isolates by agar dilution method; method in brief: as §1
Neisseria gonorrhoeae [33] = experiment: Antimicrobial activity against Neisseria gonorrhoeae obtained from patient with uncomplicated gonorrhea expressing mtrR mutant gene assessed as incidence of susceptible isolates by agar dilution method; method in brief: as §1
Neisseria gonorrhoeae [34] = experiment: Antimicrobial activity against Neisseria gonorrhoeae obtained from patient with uncomplicated gonorrhea expressing penA and mtrR mutant gene assessed as incidence of resistant isolates by agar dilution method; method in brief: as §1
Neisseria gonorrhoeae [35] = experiment: Antimicrobial activity against Neisseria gonorrhoeae obtained from patient with uncomplicated gonorrhea expressing penA and ponA mutant gene assessed as incidence of resistant isolates by agar dilution method; method in brief: as §1
Neisseria gonorrhoeae [36] = experiment: Antimicrobial activity against Neisseria gonorrhoeae obtained from patient with uncomplicated gonorrhea expressing penA, penB and ponA mutant gene assessed as incidence of resistant isolates by agar dilution method; method in brief: as §1
Neisseria gonorrhoeae [37] = experiment: Antimicrobial activity against Neisseria gonorrhoeae obtained from patient with uncomplicated gonorrhea expressing rpsJ and mtrR mutant gene assessed as incidence of resistant isolates by agar dilution method; method in brief: as §3
Neisseria gonorrhoeae [38] = experiment: Antimicrobial activity against Neisseria gonorrhoeae obtained from patient with uncomplicated gonorrhea expressing rpsJ and penB mutant gene assessed as incidence of susceptible isolates by agar dilution method; method in brief: as §3
Neisseria gonorrhoeae [39] = experiment: Antimicrobial activity against Neisseria gonorrhoeae obtained from patient with uncomplicated gonorrhea expressing tetM mutant gene in combination with variants of other gene loci assessed as incidence of resistant isolates by agar dilution method; method in brief: as §3
Neisseria gonorrhoeae [40] = experiment: Antimicrobial activity against Neisseria gonorrhoeae obtained from patient with uncomplicated gonorrhea expressing rpsJ mutant gene assessed as percentage intermediate isolates by agar dilution method; method in brief: as §3
Neisseria gonorrhoeae [41] = experiment: Antimicrobial activity against Neisseria gonorrhoeae obtained from patient with uncomplicated gonorrhea expressing rpsJ mutant gene assessed as incidence of susceptible isolates by agar dilution method; method in brief: as §3
Neisseria gonorrhoeae [42] = experiment: Antimicrobial activity against Neisseria gonorrhoeae obtained from patient with uncomplicated gonorrhea expressing tetM mutant gene in combination with variants of other gene loci assessed as percentage intermediate isolates by agar dilution method; method in brief: as §3
Neisseria gonorrhoeae [43] = experiment: Antimicrobial activity against Neisseria gonorrhoeae obtained from patient with uncomplicated gonorrhea expressing rpsJ and penB mutant gene assessed as percentage intermediate isolates by agar dilution method; method in brief: as §3
Neisseria gonorrhoeae [44] = experiment: Antimicrobial activity against Neisseria gonorrhoeae obtained from patient with uncomplicated gonorrhea expressing rpsJ and mtrR mutant gene assessed as percentage intermediate isolates by agar dilution method; method in brief: as §3
Neisseria gonorrhoeae [45] = experiment: Antimicrobial activity against Neisseria gonorrhoeae obtained from patient with uncomplicated gonorrhea expressing rpsJ and penB mutant gene assessed as incidence of resistant isolates by agar dilution method; method in brief: as §3
Neisseria gonorrhoeae [46] = experiment: Antimicrobial activity against Neisseria gonorrhoeae obtained from patient with uncomplicated gonorrhea expressing rpsJ and mtrR mutant gene assessed as incidence of susceptible isolates by agar dilution method; method in brief: as §3
Neisseria gonorrhoeae [47] = experiment: Antimicrobial activity against Neisseria gonorrhoeae obtained from patient with uncomplicated gonorrhea expressing tetM mutant gene in combination with variants of other gene loci assessed as incidence of susceptible isolates by agar dilution method; method in brief: as §3
Neisseria gonorrhoeae [48] = experiment: Antimicrobial activity against Neisseria gonorrhoeae obtained from patient with uncomplicated gonorrhea expressing rpsJ mutant gene assessed as incidence of resistant isolates by agar dilution method; method in brief: as §3
Neisseria gonorrhoeae [49] = experiment: Antimicrobial activity against Neisseria gonorrhoeae obtained from patient with uncomplicated gonorrhea expressing rpsJ, penB and mtrR mutant gene assessed as incidence of susceptible isolates by agar dilution method; method in brief: as §3
Neisseria gonorrhoeae [50] = experiment: Antimicrobial activity against Neisseria gonorrhoeae obtained from patient with uncomplicated gonorrhea expressing rpsJ, penB and mtrR mutant gene assessed as percentage intermediate isolates by agar dilution method; method in brief: as §3
Neisseria gonorrhoeae [51] = experiment: Antimicrobial activity against Neisseria gonorrhoeae obtained from patient with uncomplicated gonorrhea expressing rpsJ, penB and mtrR mutant gene assessed as incidence of resistant isolates by agar dilution method; method in brief: as §3

O=C(O)c1cn(C2CC2)c2cc(N3CCNCC3)c(F)cc2c1=O [CIPROFLOXACIN]
Activity (Neisseria gonorrhoeae [1]): 0%
Activity (Neisseria gonorrhoeae [2]): 0%
Activity (Neisseria gonorrhoeae [3]): 0.7%
Activity (Neisseria gonorrhoeae [4]): 99.3%

CC1(C)S[C@@H]2[C@H](NC(=O)Cc3ccccc3)C(=O)N2[C@H]1C(=O)O [PENICILLIN G]
Activity (Neisseria gonorrhoeae [5]): 50%
Activity (Neisseria gonorrhoeae [6]): 8%
Activity (Neisseria gonorrhoeae [7]): 33.3%
Activity (Neisseria gonorrhoeae [8]): 79.5%
Activity (Neisseria gonorrhoeae [1]): 47.1%
Activity (Neisseria gonorrhoeae [9]): 0%
Activity (Neisseria gonorrhoeae [10]): 15.4%
Activity (Neisseria gonorrhoeae [11]): 17.3%
Activity (Neisseria gonorrhoeae [12]): 9.7%
Activity (Neisseria gonorrhoeae [13]): 0%
Activity (Neisseria gonorrhoeae [14]): 50%
Activity (Neisseria gonorrhoeae [15]): 82.3%
Activity (Neisseria gonorrhoeae [16]): 71.4%
Activity (Neisseria gonorrhoeae [17]): 16.7%
Activity (Neisseria gonorrhoeae [18]): 71.4%
Activity (Neisseria gonorrhoeae [19]): 60%
Activity (Neisseria gonorrhoeae [2]): 0%
Activity (Neisseria gonorrhoeae [20]): 7.9%
Activity (Neisseria gonorrhoeae [21]): 28.6%
Activity (Neisseria gonorrhoeae [3]): 9.3%
Activity (Neisseria gonorrhoeae [22]): 0%
Activity (Neisseria gonorrhoeae [23]): 0%
Activity (Neisseria gonorrhoeae [24]): 82.8%
Activity (Neisseria gonorrhoeae [25]): 0%
Activity (Neisseria gonorrhoeae [26]): 3.9%
Activity (Neisseria gonorrhoeae [27]): 0%
Activity (Neisseria gonorrhoeae [4]): 90.7%
Activity (Neisseria gonorrhoeae [28]): 11.3%
Activity (Neisseria gonorrhoeae [29]): 0%
Activity (Neisseria gonorrhoeae [30]): 100%
Activity (Neisseria gonorrhoeae [31]): 83.3%
Activity (Neisseria gonorrhoeae [32]): 49%
Activity (Neisseria gonorrhoeae [33]): 100%
Activity (Neisseria gonorrhoeae [34]): 6.7%
Activity (Neisseria gonorrhoeae [35]): 5.1%
Activity (Neisseria gonorrhoeae [36]): 9.2%

CN(C)[C@@H]1C(O)=C(C(N)=O)C(=O)[C@@]2(O)C(O)=C3C(=O)c4c(O)cccc4[C@@](C)(O)[C@H]3C[C@@H]12 [TETRACYCLINE]
Activity (Neisseria gonorrhoeae [37]): 46.2%
Activity (Neisseria gonorrhoeae [38]): 20.7%
Activity (Neisseria gonorrhoeae [39]): 100%
Activity (Neisseria gonorrhoeae [40]): 50.8%
Activity (Neisseria gonorrhoeae [41]): 30.5%
Activity (Neisseria gonorrhoeae [1]): 0%
Activity (Neisseria gonorrhoeae [42]): 0%
Activity (Neisseria gonorrhoeae [43]): 25.3%
Activity (Neisseria gonorrhoeae [44]): 26.9%
Activity (Neisseria gonorrhoeae [45]): 54%
Activity (Neisseria gonorrhoeae [2]): 0%
Activity (Neisseria gonorrhoeae [46]): 26.9%
Activity (Neisseria gonorrhoeae [3]): 16.5%
Activity (Neisseria gonorrhoeae [22]): 0%
Activity (Neisseria gonorrhoeae [47]): 0%
Activity (Neisseria gonorrhoeae [48]): 18.7%
Activity (Neisseria gonorrhoeae [25]): 0%
Activity (Neisseria gonorrhoeae [4]): 83.5%
Activity (Neisseria gonorrhoeae [49]): 20.9%
Activity (Neisseria gonorrhoeae [50]): 23%
Activity (Neisseria gonorrhoeae [51]): 56.1%
Activity (Neisseria gonorrhoeae [33]): 100%
